Data set [1] deals with ATP-dependent translocase ABCB1 (Homo sapiens, UniProt P08183). Put plainly: Reversal of human ABCB1-mediated multidrug resistance in HEK293/MDR19 cells assessed as fold change in colchicine IC50 at 1 uM after 72 hrs by CCK8 relative to colchicine IC50. It counts as cell-based. The method in brief:
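Cells were seeded at 5000/well for 24 h, then given colchicine, etoposide, mitoxantrone or topotecan ± non-toxic modulator (0.5–3.0 μM) for 72 h, with DMSO up to 0.5%. IC50 came from fitted curves (mean ± SD, three experiments). Fold-reversal = IC50 without modulator ÷ IC50 with modulator.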

In another data set the test system is HEK293. Put plainly: Effect on Colchicine-induced cytotoxicity against HEK293 cells assessed as fold change in colchicine IC50 at 1 uM after 72 hrs by CCK8 assay relative to colchicine IC50. The data set is classed as cell-based. As to conditions: human, hek293, 72 h. The method in brief: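 Reversal assay in parental pcDNA-HEK293 and transfected HEK293 lines (ABCB1 for colchicine, ABCC1 for etoposide, ABCG2 for mitoxantrone/topotecan). Substrate drug series was given with or without nontoxic modulator (0.5, 1.0, 2.0 or 3.0 μM) for 72 h, with a CCK-8 read-out. Fold-reversal is substrate IC50 without modulator divided by IC50 with modulator. Three independent experiments.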
A general note: Tetrazolium dyes change colour on reduction, which living cells bring about.

Data set [2] has as its system S1. Put plainly: Induction of apoptosis in human S1 cells assessed as early apoptotic cells at 5 uM incubated for 48 hrs by annexin V/propidium iodide staining based flow cytometry (reference value: 2%). The data set is classed as functional. In short, it runs like this: (§1)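 S1 cells were exposed for 48 h to DMSO, 10 μM compound, 5 μM topotecan, or 5 μM topotecan plus 10 μM compound. They were then stained with 1.25 μg/mL annexin V–FITC and 0.1 mg/mL PI for 15 min at room temperature. 10000 cells per sample were analysed by flow cytometry; three independent experiments.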
Background: In flow cytometry, cells or beads pass a laser one at a time.

Data set [3] has as its system S1. Put plainly: Induction of apoptosis in human S1 cells assessed as necrotic cells at 5 uM incubated for 48 hrs by annexin V/propidium iodide staining based flow cytometry (reference value: 0.2%). The data set is classed as functional.
In data set [4] the test system is S1. Put plainly: Induction of apoptosis in human S1 cells assessed as late apoptotic cells at 5 uM incubated for 48 hrs by annexin V/propidium iodide staining based flow cytometry (reference value: 3.6%). It counts as functional. The method in brief: as §1
For data set [5], the system named is S1. Put plainly: Induction of apoptosis in human S1 cells assessed as viable cells at 5 uM incubated for 48 hrs by annexin V/propidium iodide staining based flow cytometry (reference value: 94.1%). To be noted: S1, 48 h, read-out: Activity. It counts as functional.

Sequence of ATP-dependent translocase ABCB1 (P08183 whole entry): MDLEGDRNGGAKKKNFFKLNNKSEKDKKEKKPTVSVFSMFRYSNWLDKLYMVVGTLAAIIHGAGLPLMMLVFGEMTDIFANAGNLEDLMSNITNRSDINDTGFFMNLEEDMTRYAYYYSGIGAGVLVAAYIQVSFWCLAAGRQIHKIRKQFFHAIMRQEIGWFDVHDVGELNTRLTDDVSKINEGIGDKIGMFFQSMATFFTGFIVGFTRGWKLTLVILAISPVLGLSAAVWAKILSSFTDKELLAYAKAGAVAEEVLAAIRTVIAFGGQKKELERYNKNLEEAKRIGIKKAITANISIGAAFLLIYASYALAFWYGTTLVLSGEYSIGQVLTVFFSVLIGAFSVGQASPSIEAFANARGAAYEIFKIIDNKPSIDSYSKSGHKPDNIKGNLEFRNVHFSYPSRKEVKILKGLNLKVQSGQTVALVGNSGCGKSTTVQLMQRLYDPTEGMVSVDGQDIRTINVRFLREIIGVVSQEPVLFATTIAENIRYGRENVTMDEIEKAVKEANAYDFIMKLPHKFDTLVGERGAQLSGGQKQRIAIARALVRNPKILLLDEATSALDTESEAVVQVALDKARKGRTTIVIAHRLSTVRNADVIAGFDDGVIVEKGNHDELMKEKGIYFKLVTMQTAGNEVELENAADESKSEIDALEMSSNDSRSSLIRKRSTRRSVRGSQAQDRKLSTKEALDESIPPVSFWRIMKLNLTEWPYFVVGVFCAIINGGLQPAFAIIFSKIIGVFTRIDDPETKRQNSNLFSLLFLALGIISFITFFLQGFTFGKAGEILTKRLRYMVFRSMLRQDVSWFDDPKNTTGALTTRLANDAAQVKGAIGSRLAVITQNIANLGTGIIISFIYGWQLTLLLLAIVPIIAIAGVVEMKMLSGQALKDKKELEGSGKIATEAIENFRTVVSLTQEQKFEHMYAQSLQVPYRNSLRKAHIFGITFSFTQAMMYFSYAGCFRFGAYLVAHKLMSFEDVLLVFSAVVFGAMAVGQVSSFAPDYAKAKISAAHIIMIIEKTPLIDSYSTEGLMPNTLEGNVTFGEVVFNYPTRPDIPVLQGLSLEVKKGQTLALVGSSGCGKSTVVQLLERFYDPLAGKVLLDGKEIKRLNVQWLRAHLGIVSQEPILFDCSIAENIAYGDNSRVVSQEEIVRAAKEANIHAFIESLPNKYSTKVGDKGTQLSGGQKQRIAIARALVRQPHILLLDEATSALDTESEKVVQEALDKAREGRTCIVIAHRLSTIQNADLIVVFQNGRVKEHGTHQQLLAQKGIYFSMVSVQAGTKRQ

In the case of `COc1cc2c(cc1OC)CN(CCc1ccc(NC(=O)c3cc(OC)c(OC)cc3NC(=O)c3cnc4ccccc4c3)cc1)CC2`, the “fold change (FC)” value in data set [1] is reported as 12.5; in the data set on HEK293 it was 1.1.
For the molecule `CC[C@@]1(O)C(=O)OCc2c1cc1n(c2=O)Cc2cc3c(CN(C)C)c(O)ccc3nc2-1` [TOPOTECAN], the Activity is 31.2% with S1 [2], 3.5% with S1 [3] and 22.7% in the data set on S1 [4]. In addition, the viability at 5 µM in the data set with S1 [5] was determined as 42.7%.
